Experimental findings from ChEMBL document CHEMBL3351567, “Heterodimeric ent-kauranoids from Isodon tenuifolius” (J Nat Prod, 2014) are described below.

What all share (assay type): functional, cell-based
One assay has as its system A549. Description: Cytotoxicity against human A549 cells after 48 hrs by MTT assay. The settings on record: A549, 48 h. In outline:
(§1)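 Cells grown in RPMI-1640 or DMEM with 10% FBS, 37 °C, 5% CO2. Seeded at 1 × 10^5 cells/mL in 100 μL; adherent lines attached 12 h before dosing, suspension cells seeded at dosing. Compound at various concentrations in triplicate, 48 h. MTT (100 μg) added for 4 h, lysed with 20% SDS–50% DMF, OD 595 nm. IC50 by Reed–Muench method; cisplatin and paclitaxel as positive controls.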
A general note: Tetrazolium dyes change colour on reduction, which living cells bring about.

The test system of a further assay is SMMC-7721. Description: Cytotoxicity against human SMMC7721 cells after 48 hrs by MTT assay. The settings on record: SMMC-7721, 48 h. In outline: as §1
The subject of the next assay is MCF7. Nature of the assay: Cytotoxicity against human MCF7 cells after 48 hrs by MTT assay. To be noted: MCF7, 48 h. The gist of the method:
as §1

Another assay deals with SW480. Nature of the assay: Cytotoxicity against human SW480 cells after 48 hrs by MTT assay. The settings on record: SW480, 48 h. In outline: as §1
A short description of assay [1]: Cytotoxicity against human HL60 cells after 48 hrs by MTT assay. To be noted: HL-60, 48 h. In outline: as §1

In general, IC50 refers to the point on the concentration scale where inhibition reaches its midpoint. A low value points to greater potency.

On to `CC(=O)O[C@H]1C[C@@H]2C[C@@]3(C(=O)[C@]24CCC2=C(O4)[C@]45C[C@H]2C[C@H](OC(C)=O)[C@H]4[C@]2(C)[C@@H](OC(C)=O)C[C@H](O)C(C)(C)[C@H]2C(=O)[C@@H]5O)[C@@H]1[C@]1(C)[C@@H](OC(C)=O)C[C@H](O)C(C)(C)[C@H]1C(=O)[C@@H]3O`, for which the IC50 (in the assay with A549; with SMMC-7721; in the assay with MCF7; in the assay with SW480; in assay [1]) was above 10 µM each time.

Take `CC(=O)O[C@H]1C[C@@H]2C[C@@]3(C(=O)[C@]24CCC2=C(O4)[C@]45C[C@H]2C[C@H](OC(C)=O)[C@H]4[C@]2(C)[C@@H](OC(C)=O)C[C@H](O)C(C)(C)[C@H]2C(=O)[C@@H]5OC(C)=O)[C@@H]1[C@]1(C)[C@@H](OC(C)=O)C[C@H](OC(C)=O)C(C)(C)[C@H]1C(=O)[C@@H]3O`: the IC50 (in the assay on A549; with SMMC-7721; in the assay on MCF7; in the assay with SW480; in assay [1]) was above 10 µM in each case.

As for `COC[C@@]1(C[C@@H]2C(=O)[C@]34C[C@H]2C[C@H](OC(C)=O)[C@H]3[C@@]2(C)[C@H](C(=O)[C@@H]4O)C(C)(C)[C@@H](O)C[C@@H]2O)C(=O)[C@]23C[C@H]1C[C@H](OC(C)=O)[C@H]2[C@]1(C)[C@@H](OC(C)=O)C[C@H](O)C(C)(C)[C@H]1C(=O)[C@@H]3O`, the IC50 (with A549; in the assay on SMMC-7721; in the assay with MCF7; with SW480; in assay [1]) was above 10 µM throughout.

Take `COC[C@@]1(C[C@@H]2C(=O)[C@]34C[C@H]2C[C@H](OC(C)=O)[C@H]3[C@]2(C)[C@@H](OC(C)=O)C[C@H](O)C(C)(C)[C@H]2C(=O)[C@@H]4O)C(=O)[C@]23C[C@H]1C[C@H](OC(C)=O)[C@H]2[C@]1(C)[C@@H](OC(C)=O)C[C@H](O)C(C)(C)[C@H]1C(=O)[C@H]3O`: the IC50 (with A549; in the assay with SMMC-7721; in the assay with MCF7; in the assay on SW480; in assay [1]) was above 10 µM in each case.

`CC(=O)O[C@H]1C[C@@H]2C[C@@]3(C(=O)[C@H]2C[C@]2(CO)C(=O)[C@]45C[C@H]2C[C@H](OC(C)=O)[C@H]4[C@]2(C)[C@@H](OC(C)=O)C[C@H](O)C(C)(C)[C@H]2C(=O)[C@@H]5O)[C@@H]1[C@]1(C)[C@@H](OC(C)=O)C[C@H](O)C(C)(C)[C@H]1C(=O)[C@@H]3O`: the IC50 (in the assay on A549; in the assay with SMMC-7721; in the assay with MCF7; in the assay with SW480; in assay [1]) was above 10 µM each time.

With `CC(=O)O[C@H]1C[C@@H]2C[C@@]3(C(=O)[C@]24CC[C@@]42C(=O)[C@]45C[C@H]2C[C@H](OC(C)=O)[C@H]4[C@]2(C)[C@@H](OC(C)=O)C[C@H](O)C(C)(C)[C@H]2C(=O)[C@@H]5O)[C@@H]1[C@]1(C)[C@@H](OC(C)=O)C[C@H](OC(C)=O)C(C)(C)[C@H]1C(=O)[C@@H]3OC(C)=O`, the IC50 (with A549; with SMMC-7721; in the assay on MCF7; with SW480; in assay [1]) was above 10 µM each time.

As to `CC(=O)O[C@H]1C[C@@H]2C[C@@]3(C(=O)[C@]24CCC2=C(O4)[C@]45C[C@H]2C[C@H](OC(C)=O)[C@H]4[C@]2(C)[C@@H](OC(C)=O)C[C@H](O)C(C)(C)[C@H]2[C@@H](O)[C@@H]5O)[C@@H]1[C@]1(C)[C@@H](OC(C)=O)C[C@H](O)C(C)(C)[C@H]1[C@@H](O)[C@@H]3O`, the IC50 (in the assay with A549; with SMMC-7721; in the assay with MCF7; in the assay with SW480; in assay [1]) was above 10 µM each time.

For `CC(=O)O[C@H]1C[C@@H]2C[C@@]3(C4=C2CC[C@@]2(O4)C(=O)[C@]45C[C@H]2C[C@H](OC(C)=O)[C@H]4[C@]2(C)[C@@H](OC(C)=O)C[C@H](O)C(C)(C)[C@H]2C(=O)[C@@H]5OC(C)=O)[C@@H]1[C@]1(C)[C@@H](OC(C)=O)C[C@H](OC(C)=O)C(C)(C)[C@H]1C(=O)[C@@H]3O`, the IC50 in the assay with A549 is above 10 µM; with SMMC-7721, 9.9 µM; with MCF7, 4.2 µM; with SW480 it was 4 µM; in assay [1], 4.6 µM.

As for `CC(=O)O[C@H]1C[C@@H]2C[C@@]3(C(=O)[C@]24CCC2=C(O4)[C@@]45CC(=O)[C@@H]6C(C)(C)[C@@H](OC(C)=O)C[C@H](O)[C@@]6(C)[C@@H]4C(=O)C[C@@H]2C5)[C@@H]1[C@]1(C)[C@@H](OC(C)=O)C[C@H](O)C(C)(C)[C@H]1C(=O)[C@@H]3OC(C)=O`, the IC50 (in the assay on A549; with SMMC-7721; with MCF7; with SW480; in assay [1]) was above 10 µM throughout.

Regarding `CC(=O)O[C@H]1C(=O)[C@@]2(C)[C@H]([C@H](OC(=O)c3ccccc3)[C@]3(O)C[C@H](OC(=O)[C@H](O)[C@@H](NC(=O)c4ccccc4)c4ccccc4)C(C)=C1C3(C)C)[C@]1(OC(C)=O)CO[C@@H]1C[C@@H]2O` [PACLITAXEL], the IC50 (in the assay with A549; in the assay with SMMC-7721; in the assay on MCF7; in assay [1]) was below 0.008 µM in each case.

As to `COC[C@@]1(C[C@@H]2C(=O)[C@]34C[C@H]2C[C@H](OC(C)=O)[C@H]3[C@]2(C)[C@@H](OC(C)=O)C[C@H](O)C(C)(C)[C@H]2C(=O)[C@@H]4O)C(=O)[C@]23C[C@H]1C[C@H](O)[C@H]2[C@@]1(C)[C@H](C(=O)[C@@H]3O)C(C)(C)[C@@H](O)C[C@@H]1O`, the IC50 (in the assay on A549; in the assay with SMMC-7721; in the assay with MCF7; in the assay on SW480; in assay [1]) was above 10 µM in each case.

Take `COC[C@@]1(C[C@@H]2C(=O)[C@]34C[C@H]2C[C@H](OC(C)=O)[C@H]3[C@]2(C)[C@@H](OC(C)=O)C[C@H](O)C(C)(C)[C@H]2C(=O)[C@@H]4O)C(=O)[C@]23C[C@H]1C[C@H](OC(C)=O)[C@H]2[C@]1(C)[C@@H](OC(C)=O)C[C@H](O)C(C)(C)[C@H]1C(=O)[C@@H]3O`: the IC50 (in the assay on A549; in the assay with SMMC-7721; in the assay with MCF7; in the assay with SW480; in assay [1]) was above 10 µM in each case.

In the case of `CC(=O)O[C@H]1C[C@@H]2C[C@@]3(CC(=O)[C@@H]4C(C)(C)[C@@H](O)C[C@H](OC(C)=O)[C@@]4(C)[C@H]13)C(=O)[C@]21CC[C@@]12C(=O)[C@]13C[C@H]2C[C@H](OC(C)=O)[C@H]1[C@]1(C)[C@@H](OC(C)=O)C[C@H](O)C(C)(C)[C@H]1C(=O)[C@@H]3OC(C)=O`, the IC50 (in the assay with A549; with SMMC-7721; in the assay on MCF7; in the assay with SW480; in assay [1]) was above 10 µM each time.
